Experimental data collected from several papers.
Compare with care: the assays were run in different laboratories.
Target: Ephrin type-B receptor 3 (EPHB3, Homo sapiens, UniProt P54753)
One construct used (P54753 1-998): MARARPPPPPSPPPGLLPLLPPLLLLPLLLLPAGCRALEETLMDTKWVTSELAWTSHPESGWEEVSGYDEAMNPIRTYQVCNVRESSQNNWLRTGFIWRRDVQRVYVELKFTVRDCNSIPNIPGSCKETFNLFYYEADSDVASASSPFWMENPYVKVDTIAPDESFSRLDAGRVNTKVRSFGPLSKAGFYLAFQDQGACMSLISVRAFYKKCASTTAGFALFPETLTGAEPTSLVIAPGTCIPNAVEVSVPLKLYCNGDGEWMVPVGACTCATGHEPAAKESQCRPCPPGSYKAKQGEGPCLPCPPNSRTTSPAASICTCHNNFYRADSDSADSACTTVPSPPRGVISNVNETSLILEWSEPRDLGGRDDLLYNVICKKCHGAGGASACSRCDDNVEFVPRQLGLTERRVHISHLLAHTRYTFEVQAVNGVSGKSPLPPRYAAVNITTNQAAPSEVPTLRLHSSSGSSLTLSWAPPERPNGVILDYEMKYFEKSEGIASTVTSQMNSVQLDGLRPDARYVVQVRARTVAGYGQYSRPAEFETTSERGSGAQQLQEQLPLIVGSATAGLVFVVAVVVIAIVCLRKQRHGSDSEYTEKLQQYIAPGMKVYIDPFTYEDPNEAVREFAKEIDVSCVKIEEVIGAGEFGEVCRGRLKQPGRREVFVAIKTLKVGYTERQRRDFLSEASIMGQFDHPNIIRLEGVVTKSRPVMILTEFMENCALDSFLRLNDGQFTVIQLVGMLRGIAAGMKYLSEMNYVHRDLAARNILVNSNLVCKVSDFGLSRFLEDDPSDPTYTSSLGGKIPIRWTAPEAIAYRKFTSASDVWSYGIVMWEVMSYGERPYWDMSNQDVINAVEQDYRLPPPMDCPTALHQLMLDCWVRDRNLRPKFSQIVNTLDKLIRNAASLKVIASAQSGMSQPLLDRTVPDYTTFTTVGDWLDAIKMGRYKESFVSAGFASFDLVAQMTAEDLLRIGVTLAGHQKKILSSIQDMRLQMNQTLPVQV

SMILES	assay	setting	remaining binding
O=C(c1ccc(Nc2ncc(Cl)c(-c3ccc(Cl)s3)n2)cc1)N1CCC(N2CCCC2)CC1	binding, competition with immobilised ligand	1 µM	88%
O=C(NCCCC1CCCCC1)c1ccc(CNC(=O)c2cnn(-c3ccccc3)c2C(F)(F)F)cc1	cell-free assay, competition with immobilised ligand	0.1 µM	79%
Cc1cnc(Nc2ccc(C(=O)N3CCC(N4CCCC4)CC3)cc2)nc1-c1cc2ccccc2s1	binding, competition with immobilised ligand	1 µM	77%
O=C(NCC1CCOCC1)c1n[nH]cc1NC(=O)c1c(F)cccc1F	binding, competition with immobilised ligand	1 µM	100%
O=C(NCCCN1CCOCC1)c1ccc(Nc2ncc(Cl)c(-c3ccc(Cl)s3)n2)cc1	binding, competition with immobilised ligand	1 µM	95%
CN(CCCC(F)(F)F)c1nccc(-c2cnn3ncccc23)n1	binding	1 µM	87%
C=CC(=O)N1CCC(C(=O)NCC(=O)N2CCN(c3nc(-c4cnc(N)nc4C(F)F)nc(N4CCOCC4)n3)CC2)CC1	binding, competition with immobilised ligand	1 µM	98%
C[C@@H](c1cccc(C#N)c1)n1cc(Cl)cc(C(N)=O)c1=N	cell-free assay, competition with immobilised ligand	1 µM	85%
C[C@H]1CCN(c2nccc(-c3cnn4ncccc34)n2)C1	binding	1 µM	100%
COc1ncc2cc3ccccc3nc2c1C#N	cell-free assay, competition with immobilised ligand	5 µM	1.4%
F[C@@H]1CCN(c2nccc(-c3cnn4ncccc34)n2)C1	binding	1 µM	77%
c1cncc(-c2cccc(Nc3nccc(NC4CCCCC4)n3)c2)c1	binding, competition with immobilised ligand	10 µM	89%
COc1ccc2c(c1)O[C@@H](c1ccc(OC)c(OC)c1)C[C@H]2NC(=O)C1(c2ccc3c(c2)OC(F)(F)O3)CC1	cell-free assay, competition with immobilised ligand	1 µM	90%
CN(C)c1nccc(-c2cnn3ncccc23)n1	binding	1 µM	88%
CNC(=O)Nc1ccc2c(c1)CC[C@@]21OC(=O)N(CC(=O)N(Cc2ccc(F)cc2)[C@@H](C)C(F)(F)F)C1=O	cell-free assay, competition with immobilised ligand	1 µM	80%
N[C@@H]1CCN(c2nccc(-c3cnn4ncccc34)n2)C1	binding	1 µM	100%
O=C1NC(c2ccccn2)Sc2ccccc21 (centres unmarked)	cell-free assay, competition with immobilised ligand	1 µM	80%
CNC(=O)[C@@H]1CC[C@@H](n2c(-c3ccc4cnccc4c3)nc3ccc(C(=O)NCc4cccc(C(N)=O)c4)cc32)C1	binding, competition with immobilised ligand	1 µM	100%
c1cnn2ncc(-c3ccnc(N4CCC45COC5)n3)c2c1	binding	1 µM	87%
Cc1c(C(=O)O)cc(-c2ccc(C3CCNCC3)cc2)c2ccc(-c3ccc(C(F)(F)F)cc3)cc12	cell-free assay, competition with immobilised ligand	1 µM	100%
